# According to ChEMBL document CHEMBL1135672, “QSAR evaluation of the Ch'an Su and related bufadienolides against the colchicine-resistant primary liver carcinoma cell line PLC/PRF/5(1)” (J Med Chem, 2002):
# Key:
# Format in all cases: functional, Homo sapiens
# [1] = Inhibitory activity against the primary liver carcinoma (PLC) cell line PLC/PRF/5
# [2] = Inhibitory activity against Colchicine resistant parent primary liver carcinoma (PLC) cell line PLC/PRF/5
# Procedure, shortened: (§1)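 PLC/PRF/5 cells were precultured 24 h at 37 °C in 5% CO₂ in 96-well plates, then given colchicine at 0.5 μg/mL. Test compounds were added in dilutions of 10⁻²–10⁻⁶ μg/mL and incubated 72 h at 37 °C in 5% CO₂. Survival was read by MTT. IC50 is the μg/mL giving 50% growth inhibition of the colchicine-resistant cells.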
# [3] = Inhibitory activity against colchicine resistant parent primary liver carcinoma (PLC) cell line PLC/PRF/5; procedure, shortened: as §1
SMILES,IC50 [1],IC50 [2],IC50 [3]
C[C@]12CCC3C(CC[C@@H]4CC(=O)CC[C@]34C)C1=CC[C@@H]2c1ccc(=O)oc1 (some centres undefined),4.9 µg/mL,7.8 µg/mL,
CC(=O)O[C@H]1[C@H]2O[C@]23[C@@H]2CC[C@]4(O)C[C@@H](O)CC[C@]4(C)[C@H]2CC[C@]3(C)[C@H]1c1ccc(=O)oc1 [CINOBUFOTALIN],0.001 µg/mL,,0.008 µg/mL
CC(=O)O[C@H]1CC[C@@]2(C)[C@H](CC[C@@H]3[C@@H]2CC[C@]2(C)[C@@H](c4ccc(=O)oc4)CC(=O)[C@@H]32)C1,0.55 µg/mL,,1.8 µg/mL
CC(=O)O[C@H]1C[C@]2(O)[C@@H]3CC[C@@H]4C[C@@H](O)CC[C@]4(C)[C@H]3CC[C@]2(C)[C@H]1c1ccc(=O)oc1 [BUFOTALIN],0.00034 µg/mL,,0.0026 µg/mL
C[C@]12CCC(=O)C[C@H]1CC[C@@H]1[C@@H]2CC[C@]2(C)[C@@H](c3ccc(=O)oc3)CC[C@]12O,0.0093 µg/mL,,0.61 µg/mL
C[C@]12CCC(=O)C[C@H]1CC[C@@H]1[C@@H]2CC[C@]2(C)[C@@H](c3ccc(=O)oc3)C(=O)[C@H]3O[C@@]312,0.85 µg/mL,,5.6 µg/mL
COC(=O)C/C=C/C1=CO[C@]23CCC1[C@@]2(C)CC[C@H]1[C@H]3CC[C@@H]2C[C@@H](O)CC[C@@]21C,9.1 µg/mL,,45 µg/mL
C[C@]12CC[C@H](OC(=O)CCC(=O)O)C[C@H]1CC[C@@H]1[C@@H]2CC[C@]2(C)[C@@H](c3ccc(=O)oc3)CC[C@]12O,0.066 µg/mL,,0.51 µg/mL
CC(=O)O[C@H]1CC[C@@]2(C)[C@H](CC[C@@H]3[C@@H]2[C@H](O)C[C@]2(C)[C@@H](c4ccc(=O)oc4)CC[C@]32O)C1,0.06 µg/mL,,0.66 µg/mL
C[C@]12CC[C@H](O)C[C@H]1CC[C@@H]1[C@@H]2CC[C@]2(C)[C@@H](c3ccc(=O)oc3)CC[C@]12O [BUFALIN],0.00028 µg/mL,,0.00028 µg/mL
C[C@]12CCC(=O)C[C@H]1CC[C@@H]1[C@@H]2CC[C@]2(C)[C@@H](c3ccc(=O)oc3)CC(=O)[C@@H]12,7 µg/mL,,10 µg/mL
CC(=O)O[C@H]1CC[C@]2(C)C3CC[C@@]4(C)C(=C[C@H](OC(C)=O)[C@@H]4c4ccc(=O)oc4)C3CC[C@@H]2C1 (some centres undefined),5 µg/mL,,7.3 µg/mL
C[C@]12CCC3C(CC[C@@H]4C[C@@H](O)CC[C@]34C)C1=CC[C@@H]2C1=CC(=O)OC1 (some centres undefined),0.36 µg/mL,,0.73 µg/mL
C[C@]12CC[C@H]3[C@@H](CC[C@]4(O)C[C@@H](O)CC[C@]34C=O)[C@@]1(O)CC[C@@H]2c1ccc(=O)oc1,0.00016 µg/mL,,0.00053 µg/mL
C[C@]12CC[C@H](O)C[C@H]1CC[C@@H]1[C@@H]2CC[C@]2(C)C(/C(=C/CO)CO)C[C@H]3O[C@]132 (some centres undefined),> 50 µg/mL,,> 50 µg/mL
C[C@]12CC[C@H](O)C[C@@]1(O)CC[C@@H]1[C@@H]2CC[C@]2(C)[C@@H](C3=CC(=O)OC3)CC[C@]12O [PERIPLOGENIN],0.061 µg/mL,,0.75 µg/mL
C[C@]12CC[C@H](OC(=O)CCCCCCC(=O)O)C[C@H]1CC[C@@H]1[C@@H]2CC[C@]2(C)[C@@H](c3ccc(=O)oc3)CC[C@]12O,0.00075 µg/mL,,0.0036 µg/mL
